Assay results as given in ChEMBL document CHEMBL1152870, “Design and synthesis of novel dihydroquinoline-3-carboxylic acids as HIV-1 integrase inhibitors” (Bioorg Med Chem, 2009).
pIC50: −log10 of the molar value.

Key:
[1] = biological target: T1, Human immunodeficiency virus type 1 integrase (Human immunodeficiency virus 1, UniProt Q7ZJM1); assay: Inhibition of HIV1 integrase 3' processing activity by PAGE
[2] = biological target: T1, Human immunodeficiency virus type 1 integrase; assay: Inhibition of HIV1 integrase strand transfer activity by PAGE
HCT-116 [3] = assay: Cytotoxicity against p53 deficient human HCT116 cells after 72 hrs by MTT assay; type: functional; details: HCT-116, 72 h
In short: (§1)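 HCT116 p53+/+ or p53−/− cells grown as monolayers in RPMI 1640 with 10% FBS and 2 mmol/L L-glutamine at 37 °C, 5% CO2, and used in exponential growth. Cells were seeded, allowed to attach, then exposed continuously to drug for 72 h. DMSO stocks were diluted in medium. MTT (0.5 mg/mL final) was added for 4 h at 37 °C and read at 570 nm. Triplicates; IC50 from log concentration versus % cells killed.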

HCT-116 [4] = assay: Cytotoxicity against human HCT116 cells expressing p53 after 72 hrs by MTT assay; type: functional; details: HCT-116, 72 h; in short: as §1

T1 sequence (Q7ZJM1 whole entry): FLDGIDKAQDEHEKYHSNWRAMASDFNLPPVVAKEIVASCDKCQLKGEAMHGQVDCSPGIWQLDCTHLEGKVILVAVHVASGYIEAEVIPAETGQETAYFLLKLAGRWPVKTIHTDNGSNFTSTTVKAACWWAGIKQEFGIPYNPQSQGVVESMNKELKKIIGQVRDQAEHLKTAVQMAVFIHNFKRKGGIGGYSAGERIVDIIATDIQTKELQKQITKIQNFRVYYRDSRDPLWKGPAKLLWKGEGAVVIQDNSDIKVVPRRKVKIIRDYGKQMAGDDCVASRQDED

pIC50 [1] | pIC50 [2] | Structure (SMILES) | CC50 (HCT-116 [3]) | CC50 (HCT-116 [4])
3.10 | 3.66 | CCOC(=O)c1c(O)c2cc(Cc3ccc(F)cc3)ccc2n(C)c1=O | > 10 µM | > 10 µM
4.04 | 5.30 | CCCCCn1c(=O)c(C(=O)O)c(O)c2cc(Cc3ccc(F)cc3)ccc21 | > 10 µM | > 10 µM
4.64 | 6.05 | Cn1c(=O)c(C(=O)O)c(O)c2cc(Cc3ccc(F)cc3)ccc21 | > 10 µM | > 10 µM
4.35 | 5.22 | Cn1c(=O)c(C(=O)O)c(O)c2cc(Cc3ccccc3)ccc21 | > 10 µM | > 10 µM
3.56 | 3.96 | CCOC(=O)c1c(O)c2cc(Cc3ccccc3)ccc2n(C)c1=O | > 10 µM | > 10 µM

More lines, now with the values behind:

Structure (SMILES) | pIC50 [1] | pIC50 [2] | CC50 (HCT-116 [3]) | CC50 (HCT-116 [4])
CCOC(=O)c1c(O)c2cc(OC)ccc2n(C)c1=O | < 3.00 | < 3.00 | > 10 µM | > 10 µM
COc1ccc2c(c1)c(O)c(C(=O)O)c(=O)n2C | 3.24 | 3.49 | > 10 µM | > 10 µM
Cn1c(=O)c(C(=O)O)c(O)c2cc(Oc3ccccc3)ccc21 | 4.47 | 4.85 | > 10 µM | > 10 µM
CCCCCn1c(=O)c(C(=O)Nc2cc([N+](=O)[O-])ccc2O)c(O)c2ccccc21 | 5.05 | 5.05 | > 10 µM | > 10 µM
O=C(O)C(=O)CC(=O)c1cccn1Cc1ccc(F)cc1 | – | – | > 10 µM | > 10 µM
